# Laboratory results published in ChEMBL document CHEMBL4266039, “Overcoming Time-Dependent Inhibition (TDI) of Cytochrome P450 3A4 (CYP3A4) Resulting from Bioactivation of a Fluoropyrimidine Moiety” (J Med Chem, 2018).
# Experiments:
# Cytochrome P450 3A4 = Cytochrome P450 3A4 (Homo sapiens, UniProt P08684); experiment: Inhibition of CYP3A4 in human liver microsomes using testosterone as substrate preincubated for 30 mins followed by substrate/NADPH addition measured after 10 mins by LC-MS/MS analysis; type: ADME
# Rattus norvegicus [1] = experiment: Anti-alzheimer activity in rat assessed as reduction in amyloid beta40 levels in cerebrospinal fluid at 30 mg/kg, po relative to control; type: functional; design: scale not given: the % may be the effect or the level left
# Beta-secretase 1 = Beta-secretase 1 (Homo sapiens, UniProt P56817); experiment: Inhibition of purified human BACE1
# Rattus norvegicus [2] = experiment: Anti-alzheimer activity in rat assessed as reduction in amyloid beta40 levels in cerebrospinal fluid at 10 mg/kg, po relative to control; type: functional; design: scale not given: the % may be the effect or the level left
# [3] = AUC (0 to infinity) in Han Wistar rat at 10 mg/kg, po; type: ADME, organism-based; design: dose 10 mg/kg, route oral, time infinity; details: in vivo
# Summary of the method: (§1)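 Wistar Han rats received a single oral dose of 10 mg/kg. AUC(0-∞), Cmax and oral bioavailability (F%) were derived from this oral arm.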
# [4] = Cmax in Han Wistar rat at 10 mg/kg, po; type: ADME, organism-based; design: dose 10 mg/kg, route oral; details: in vivo; summary of the method: as §1
# [5] = Oral bioavailability in Han Wistar rat at 10 mg/kg; type: ADME, organism-based; details: in vivo; summary of the method: as §1
# [6] = Clearance in Han Wistar rat at 2 mg/kg, iv; type: ADME, organism-based; details: in vivo
# Summary of the method: (§2)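 Same Wistar Han rat PK study, intravenous arm at 2 mg/kg. Clearance, Vd,ss and t1/2 were taken from the iv data.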
# [7] = Volume of distribution at steady state in Han Wistar rat at 2 mg/kg, iv; type: ADME, organism-based; details: in vivo, read-out: Vdss; summary of the method: as §2
# [8] = Half life in Han Wistar rat at 2 mg/kg, iv; type: ADME, organism-based; details: in vivo; summary of the method: as §2
# [9] = Protein binding in rat plasma; type: ADME, cell-free; details: read-out: PPB (converted)
# Chain of Cytochrome P450 3A4 (P08684 whole entry): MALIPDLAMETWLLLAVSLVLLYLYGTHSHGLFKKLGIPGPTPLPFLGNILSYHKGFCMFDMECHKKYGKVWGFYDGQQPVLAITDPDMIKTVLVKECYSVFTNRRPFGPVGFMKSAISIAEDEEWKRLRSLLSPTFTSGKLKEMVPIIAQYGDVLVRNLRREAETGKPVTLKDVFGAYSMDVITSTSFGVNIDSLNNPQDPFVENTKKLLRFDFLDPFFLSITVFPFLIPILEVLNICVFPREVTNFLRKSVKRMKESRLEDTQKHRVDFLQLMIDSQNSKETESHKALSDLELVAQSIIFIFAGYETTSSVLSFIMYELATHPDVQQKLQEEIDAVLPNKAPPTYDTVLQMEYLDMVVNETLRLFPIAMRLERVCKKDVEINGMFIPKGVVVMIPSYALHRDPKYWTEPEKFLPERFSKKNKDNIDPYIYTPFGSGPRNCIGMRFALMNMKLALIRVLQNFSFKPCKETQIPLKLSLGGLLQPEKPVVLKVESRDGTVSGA
# Chain of Beta-secretase 1 (P56817 whole entry): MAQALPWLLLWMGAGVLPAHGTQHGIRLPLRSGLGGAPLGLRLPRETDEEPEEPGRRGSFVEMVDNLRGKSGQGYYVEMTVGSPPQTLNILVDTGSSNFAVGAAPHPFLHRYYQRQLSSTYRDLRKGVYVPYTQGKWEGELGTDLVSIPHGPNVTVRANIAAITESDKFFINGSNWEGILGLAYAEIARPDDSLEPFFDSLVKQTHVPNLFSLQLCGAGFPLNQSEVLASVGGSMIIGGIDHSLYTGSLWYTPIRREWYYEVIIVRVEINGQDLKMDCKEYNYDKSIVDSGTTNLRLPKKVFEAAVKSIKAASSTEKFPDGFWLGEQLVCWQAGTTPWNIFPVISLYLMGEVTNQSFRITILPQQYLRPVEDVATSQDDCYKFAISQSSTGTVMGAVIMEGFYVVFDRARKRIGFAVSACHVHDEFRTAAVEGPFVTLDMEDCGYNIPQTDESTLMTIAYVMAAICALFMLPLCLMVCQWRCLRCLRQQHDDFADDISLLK
IC50 (Cytochrome P450 3A4),Ki (Beta-secretase 1),Structure (SMILES),also measured
> 30000 nM,,CN1C(=O)[C@@H]2CN(c3ccc(F)cc3)C[C@]2(c2cc(-c3cccc(C#N)c3)cs2)N=C1N,
> 30000 nM,,CN1C(=O)[C@@H]2CN(c3ncccn3)C[C@]2(c2cc(-c3cccc(C#N)c3)cs2)N=C1N,
,,COc1nc(N2C[C@H]3C(=O)N(C)C(=N)N[C@@]3(c3cc(-c4cccc(C#N)c4)cs3)C2)ncc1F,Activity (Rattus norvegicus [1]): 45%
1200 nM,1 nM,CCCOc1nc(N2C[C@H]3C(=O)N(C)C(=N)N[C@@]3(c3cc(-c4cccc(C#N)c4)cs3)C2)ncc1F,Activity (Rattus norvegicus [1]): 12%
> 30000 nM,1 nM,CN1C(=N)N[C@@]2(c3cc(-c4cccc(C#N)c4)cs3)CN(c3ncc(F)c(N4CCOCC4)n3)C[C@H]2C1=O,Activity (Rattus norvegicus [2]): 17%
1600 nM,1 nM,COc1cc(C#N)cc(-c2csc([C@]34CN(c5ncc(F)cn5)C[C@H]3C(=O)N(C)C(=N)N4)c2)c1,
900 nM,1 nM,CCc1nc(N2C[C@H]3C(=O)N(C)C(=N)N[C@@]3(c3cc(-c4cccc(C#N)c4)cs3)C2)ncc1F,Activity (Rattus norvegicus [2]): 49%
1200 nM,1 nM,CN1C(=N)N[C@@]2(c3cc(-c4cccc(Cl)c4)cs3)CN(c3ncc(F)cn3)C[C@H]2C1=O,
900 nM,100 nM,CN1C(=N)N[C@@]2(c3cc(Br)cs3)CN(c3ncc(F)cn3)C[C@H]2C1=O,
> 30000 nM,3 nM,CN1C(=N)N[C@@]2(c3cc(-c4cccc(C#N)c4)cs3)CN(c3ncc(F)c(N4CCCC4)n3)C[C@H]2C1=O,Activity (Rattus norvegicus [2]): 2%
5700 nM,4 nM,CN1C(=N)N[C@@]2(c3cc(-c4ccc(F)c(C#N)c4)cs3)CN(c3ncc(F)cn3)C[C@H]2C1=O,
1600 nM,2 nM,CN1C(=N)N[C@@]2(c3cc(-c4cc(F)cc(C#N)c4)cs3)CN(c3ncc(F)cn3)C[C@H]2C1=O,
,1 nM,Cc1nc(N2C[C@H]3C(=O)N(C)C(=N)N[C@@]3(c3cc(-c4cccc(C#N)c4)cs3)C2)nc(C)c1F,Activity (Rattus norvegicus [2]): 54%; AUC(0-inf) [3]: 34 µM·h; Cmax [4]: 5.8 µM; bioavailability [5]: 54%; clearance [6]: 5.6 mL/min/kg; Vd [7]: 1 L/kg; half-life [8]: 2.1 h; fraction unbound [9]: 0.003
600 nM,0.7 nM,Cc1nc(N2C[C@H]3C(=O)N(C)C(=N)N[C@@]3(c3cc(-c4cccc(C#N)c4)cs3)C2)ncc1F,Activity (Rattus norvegicus [2]): 38%
1000 nM,10 nM,CN1C(=N)N[C@@]2(c3cc(-c4cc(F)cc(F)c4)cs3)CN(c3ncc(F)cn3)C[C@H]2C1=O,
11000 nM,0.7 nM,COc1nc(N2C[C@H]3C(=O)N(C)C(=N)N[C@@]3(c3cc(-c4cccc(C#N)c4)cs3)C2)nc(C)c1F,
700 nM,1 nM,CCOc1nc(N2C[C@H]3C(=O)N(C)C(=N)N[C@@]3(c3cc(-c4cccc(C#N)c4)cs3)C2)ncc1F,Activity (Rattus norvegicus [1]): 20%
5500 nM,10 nM,CN1C(=N)N[C@@]2(c3cc(-c4ccc(Cl)c(C#N)c4)cs3)CN(c3ncc(F)cn3)C[C@H]2C1=O,
